Experimental data: ChEMBL document CHEMBL1142148, “Antibiotic susceptibility profile of bifidobacteria as affected by oxgall, acid, and hydrogen peroxide stress” (2007)
≈ marks a conversion by molar mass, not a printed value.

How the values were obtained:
[1] = test system: Bifidobacterium breve; assay: Antimicrobial activity against 60 min 1 M HCl-stressed Bifidobacterium breve ATCC 15700 after 18 hrs; assay type: functional
Outline: (§1)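 Mid-log MRS culture pelleted and resuspended in MRS broth brought to pH 2.0 with 1 M HCl, held anaerobically at 37°C for 60 min, then subcultured in MRS (pH 6.5) for 24 h anaerobically before MIC testing by broth microdilution (as for unstressed cells). Table footnote gives 18 h anaerobic regrowth after the stress. MIC is the median of four repetitions.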

[2] = Antimicrobial activity against Bifidobacterium infantis ATCC 15697; assay type: functional, Bifidobacterium longum subsp. infantis; conditions: Bifidobacterium longum
Outline: (§2)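 Broth microdilution in MRS plus 0.05% L-cysteine-HCl. Mid-log culture adjusted to OD650 0.1, giving about 2.5 × 10^4 to 5.0 × 10^4 CFU/well, then added to twofold serial dilutions of agent. Plates incubated anaerobically at 37°C for 18 h and read at OD650. MIC is the lowest concentration matching the uninoculated blank OD, taken as the median of four repeats.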

[3] = test system: Bifidobacterium animalis; assay: Antimicrobial activity against 90 mins oxgall-stressed Bifidobacterium animalis ATCC 27536 after 18 hrs; assay type: functional
Outline: (§3)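 Cells pelleted from mid-log MRS culture and resuspended in MRS (initial pH 6.5) with 0.3% (wt/vol) oxgall for 90 min anaerobically at 37°C. They were then regrown in MRS pH 6.5 for 24 h (footnote: 18 h) anaerobically and tested for MIC by the same broth microdilution assay. Median of four repetitions.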

[4] = test system: Bifidobacterium breve; assay: Antimicrobial activity against 90 mins oxgall-stressed Bifidobacterium breve ATCC 15700 after 18 hrs; assay type: functional; outline: as §3
[5] = Antimicrobial activity against 60 min 1 M HCl-stressed Bifidobacterium infantis ATCC 15697 after 18 hrs; assay type: functional, Bifidobacterium longum subsp. infantis; conditions: Bifidobacterium longum; outline: as §1
[6] = test system: Bifidobacterium bifidum; assay: Antimicrobial activity against Bifidobacterium bifidum BB12; assay type: functional; outline: as §2
[7] = test system: Bifidobacterium longum; assay: Antimicrobial activity against 90 mins oxgall-stressed Bifidobacterium longum ATCC 15708 after 18 hrs; assay type: functional; outline: as §3
[8] = test system: Bifidobacterium animalis; assay: Antimicrobial activity against 90 mins hydrogen peroxide-stressed Bifidobacterium animalis ATCC 27536 after 18 hrs; assay type: functional
Outline: (§4)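 Stress applied for 90 min at 37°C under anaerobic conditions, using MRS (initial pH 6.5) containing H2O2 at each strain's own inhibitory concentration. The H2O2 level was set beforehand by microplate tolerance testing. Challenged cells were regrown in MRS for 24 h (footnote: 18 h) before MIC testing by broth microdilution. Median of four repetitions.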

[9] = test system: Bifidobacterium bifidum; assay: Antimicrobial activity against 90 mins hydrogen peroxide-stressed Bifidobacterium bifidum R0071 after 18 hrs; assay type: functional; outline: as §4
[10] = test system: Bifidobacterium pseudolongum; assay: Antimicrobial activity against 90 mins oxgall-stressed Bifidobacterium pseudolongum ATCC 25562 after 18 hrs; assay type: functional; outline: as §3
[11] = test system: Bifidobacterium longum; assay: Antimicrobial activity against 90 mins oxgall-stressed Bifidobacterium longum P/N 601377 after 18 hrs; assay type: functional; outline: as §3
[12] = test system: Bifidobacterium longum; assay: Antimicrobial activity against 60 min 1 M HCl-stressed Bifidobacterium longum R0175 after 18 hrs; assay type: functional; outline: as §1
[13] = test system: Bifidobacterium breve; assay: Antimicrobial activity against 60 min 1 M HCl-stressed Bifidobacterium breve R0070 after 18 hrs; assay type: functional; outline: as §1
[14] = test system: Bifidobacterium bifidum; assay: Antimicrobial activity against Bifidobacterium bifidum R0071; assay type: functional; outline: as §2
[15] = test system: Bifidobacterium longum; assay: Antimicrobial activity against Bifidobacterium longum ATCC 15708; assay type: functional; outline: as §2
[16] = test system: Bifidobacterium longum; assay: Antimicrobial activity against 60 min 1 M HCl-stressed Bifidobacterium longum P/N 601377 after 18 hrs; assay type: functional; outline: as §1
[17] = test system: Bifidobacterium animalis; assay: Antimicrobial activity against 60 min 1 M HCl-stressed Bifidobacterium animalis ATCC 27536 after 18 hrs; assay type: functional; outline: as §1
[18] = test system: Bifidobacterium thermophilum; assay: Antimicrobial activity against 90 mins hydrogen peroxide-stressed Bifidobacterium thermophilum ATCC 25866 after 18 hrs; assay type: functional; outline: as §4
[19] = test system: Bifidobacterium thermophilum; assay: Antimicrobial activity against Bifidobacterium thermophilum ATCC 25866; assay type: functional; outline: as §2
[20] = test system: Bifidobacterium longum; assay: Antimicrobial activity against 90 mins hydrogen peroxide-stressed Bifidobacterium longum R0175 after 18 hrs; assay type: functional; outline: as §4
[21] = test system: Bifidobacterium bifidum; assay: Antimicrobial activity against 90 mins hydrogen peroxide-stressed Bifidobacterium bifidum BB12 after 18 hrs; assay type: functional; outline: as §4
[22] = test system: Bifidobacterium bifidum; assay: Antimicrobial activity against 60 min 1 M HCl-stressed Bifidobacterium bifidum BB12 after 18 hrs; assay type: functional; outline: as §1
[23] = test system: Bifidobacterium longum; assay: Antimicrobial activity against Bifidobacterium longum R0175; assay type: functional; outline: as §2
[24] = test system: Bifidobacterium breve; assay: Antimicrobial activity against 90 mins hydrogen peroxide-stressed Bifidobacterium breve R0070 after 18 hrs; assay type: functional; outline: as §4
[25] = test system: Bifidobacterium pseudolongum; assay: Antimicrobial activity against Bifidobacterium pseudolongum ATCC 25562; assay type: functional; outline: as §2
[26] = test system: Bifidobacterium thermophilum; assay: Antimicrobial activity against 60 min 1 M HCl-stressed Bifidobacterium thermophilum ATCC 25866 after 18 hrs; assay type: functional; outline: as §1
[27] = test system: Bifidobacterium bifidum; assay: Antimicrobial activity against 90 mins oxgall-stressed Bifidobacterium bifidum R0071 after 18 hrs; assay type: functional; outline: as §3
[28] = test system: Bifidobacterium breve; assay: Antimicrobial activity against Bifidobacterium breve ATCC 15700; assay type: functional; outline: as §2
[29] = test system: Bifidobacterium bifidum; assay: Antimicrobial activity against 90 mins oxgall-stressed Bifidobacterium bifidum BB12 after 18 hrs; assay type: functional; outline: as §3
[30] = test system: Bifidobacterium longum; assay: Antimicrobial activity against Bifidobacterium longum P/N 601377; assay type: functional; outline: as §2
[31] = test system: Bifidobacterium bifidum; assay: Antimicrobial activity against 60 min 1 M HCl-stressed Bifidobacterium bifidum R0071 after 18 hrs; assay type: functional; outline: as §1
[32] = test system: Bifidobacterium breve; assay: Antimicrobial activity against Bifidobacterium breve R0070; assay type: functional; outline: as §2
[33] = test system: Bifidobacterium thermophilum; assay: Antimicrobial activity against 90 mins oxgall-stressed Bifidobacterium thermophilum ATCC 25866 after 18 hrs; assay type: functional; outline: as §3
[34] = test system: Bifidobacterium bifidum; assay: Antimicrobial activity against 90 mins oxgall-stressed Bifidobacterium bifidum ATCC 15696 after 18 hrs; assay type: functional; outline: as §3
[35] = test system: Bifidobacterium longum; assay: Antimicrobial activity against 90 mins oxgall-stressed Bifidobacterium longum R0175 after 18 hrs; assay type: functional; outline: as §3
[36] = test system: Bifidobacterium breve; assay: Antimicrobial activity against 90 mins oxgall-stressed Bifidobacterium breve R0070 after 18 hrs; assay type: functional; outline: as §3
[37] = test system: Bifidobacterium longum; assay: Antimicrobial activity against 90 mins hydrogen peroxide-stressed Bifidobacterium longum P/N 601377 after 18 hrs; assay type: functional; outline: as §4
[38] = test system: Bifidobacterium bifidum; assay: Antimicrobial activity against Bifidobacterium bifidum ATCC 15696; assay type: functional; outline: as §2
[39] = test system: Bifidobacterium longum; assay: Antimicrobial activity against Bifidobacterium longum ATCC 15707; assay type: functional; outline: as §2
[40] = test system: Bifidobacterium longum; assay: Antimicrobial activity against 90 mins oxgall-stressed Bifidobacterium longum ATCC 15707 after 18 hrs; assay type: functional; outline: as §3
[41] = test system: Bifidobacterium longum; assay: Antimicrobial activity against 90 mins hydrogen peroxide-stressed Bifidobacterium longum ATCC 15708 after 18 hrs; assay type: functional; outline: as §4
[42] = test system: Bifidobacterium animalis; assay: Antimicrobial activity against Bifidobacterium animalis ATCC 27536; assay type: functional; outline: as §2
[43] = test system: Bifidobacterium pseudolongum; assay: Antimicrobial activity against 60 min 1 M HCl-stressed Bifidobacterium pseudolongum ATCC 25562 after 18 hrs; assay type: functional; outline: as §1
[44] = test system: Bifidobacterium breve; assay: Antimicrobial activity against 90 mins hydrogen peroxide-stressed Bifidobacterium breve ATCC 15700 after 18 hrs; assay type: functional; outline: as §4
[45] = Antimicrobial activity against 90 mins oxgall-stressed Bifidobacterium infantis ATCC 15697 after 18 hrs; assay type: functional, Bifidobacterium longum subsp. infantis; conditions: Bifidobacterium longum; outline: as §3
[46] = test system: Bifidobacterium longum; assay: Antimicrobial activity against 60 min 1 M HCl-stressed Bifidobacterium longum ATCC 15707 after 18 hrs; assay type: functional; outline: as §1
[47] = test system: Bifidobacterium longum; assay: Antimicrobial activity against 90 mins hydrogen peroxide-stressed Bifidobacterium longum ATCC 15707 after 18 hrs; assay type: functional; outline: as §4

MIC [1]: 62.5 µg/mL (≈ 193 µM)
MIC [2]: 62.5 µg/mL (≈ 193 µM)
MIC [3]: 1.9 µg/mL (≈ 5.88 µM)
MIC [4]: 3.9 µg/mL (≈ 12.1 µM)
MIC [5]: 0.98 µg/mL (≈ 3.03 µM)
MIC [6]: 1.9 µg/mL (≈ 5.88 µM)
MIC [7]: 0.98 µg/mL (≈ 3.03 µM)
MIC [8]: 3.9 µg/mL (≈ 12.1 µM)
MIC [9]: 1.9 µg/mL (≈ 5.88 µM)
MIC [10]: 0.98 µg/mL (≈ 3.03 µM)
MIC [11]: 1.9 µg/mL (≈ 5.88 µM)
MIC [12]: 3.9 µg/mL (≈ 12.1 µM)
MIC [13]: 3.9 µg/mL (≈ 12.1 µM)
MIC [14]: 1.9 µg/mL (≈ 5.88 µM)
MIC [15]: 31.2 µg/mL (≈ 96.6 µM)
MIC [16]: 1.9 µg/mL (≈ 5.88 µM)
MIC [17]: 1.9 µg/mL (≈ 5.88 µM)
MIC [18]: 1.9 µg/mL (≈ 5.88 µM)
MIC [19]: 7.8 µg/mL (≈ 24.1 µM)
MIC [20]: 1.9 µg/mL (≈ 5.88 µM)
MIC [21]: 1.9 µg/mL (≈ 5.88 µM)
MIC [22]: 1.9 µg/mL (≈ 5.88 µM)
MIC [23]: 7.8 µg/mL (≈ 24.1 µM)
MIC [24]: 1.9 µg/mL (≈ 5.88 µM)
MIC [25]: 7.8 µg/mL (≈ 24.1 µM)
MIC [26]: 3.9 µg/mL (≈ 12.1 µM)
MIC [27]: 3.9 µg/mL (≈ 12.1 µM)
MIC [28]: 7.8 µg/mL (≈ 24.1 µM)
MIC [29]: 1.9 µg/mL (≈ 5.88 µM)
MIC [30]: 3.9 µg/mL (≈ 12.1 µM)
MIC [31]: 7.8 µg/mL (≈ 24.1 µM)
MIC [32]: 7.8 µg/mL (≈ 24.1 µM)
MIC [33]: 3.9 µg/mL (≈ 12.1 µM)
MIC [34]: 3.9 µg/mL (≈ 12.1 µM)
MIC [35]: 1.9 µg/mL (≈ 5.88 µM)
MIC [36]: 3.9 µg/mL (≈ 12.1 µM)
MIC [37]: 1.9 µg/mL (≈ 5.88 µM)
MIC [38]: 1.9 µg/mL (≈ 5.88 µM)
MIC [39]: 15.6 µg/mL (≈ 48.3 µM)
MIC [40]: 1.9 µg/mL (≈ 5.88 µM)
MIC [41]: 3.9 µg/mL (≈ 12.1 µM)
MIC [42]: 7.8 µg/mL (≈ 24.1 µM)
MIC [43]: 3.9 µg/mL (≈ 12.1 µM)
MIC [44]: 1.9 µg/mL (≈ 5.88 µM)
MIC [45]: 0.98 µg/mL (≈ 3.03 µM)
MIC [46]: 7.8 µg/mL (≈ 24.1 µM)
MIC [47]: 1.9 µg/mL (≈ 5.88 µM)
Compound: O=C(N[C@H](CO)[C@H](O)c1ccc([N+](=O)[O-])cc1)C(Cl)Cl [CHLORAMPHENICOL]
